Structures are written as SMILES. A value given as a limit tells only on which side of the number the result lay.

Drawing on ChEMBL document CHEMBL1144709, “Cycloartane-type triterpenoids from the resinous exudates of Commiphora opobalsamum” (J Nat Prod, 2008), this text covers IC50 for seven molecules.

The test system of assay [1] is PC-3. As to the kind of experiment: Cytotoxicity against human PC3 cells by MTT assay. Format: functional, cell-based. In a few lines:
(§1)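 Cells in 96-well plates exposed to test compounds for 48 h. MTT (5 mg/mL in PBS) then added and plates held 2 h at 37 °C under 5% CO2. Absorbance read at 570 nm and IC50 values reported.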
For orientation: Formazan colour is commonly taken as a measure of viable cells.

In assay [2] the test system is DU-145. As to the kind of experiment: Cytotoxicity against human DU145 cells by MTT assay. It is filed as functional, cell-based. In a few lines: as §1

Broadly, the IC50 is the concentration needed to halve the response being measured. In the case of `C[C@H](C/C=C/C(C)(C)O)[C@H]1CC[C@@]2(C)[C@@H]3CC[C@H]4C(C)(C)[C@@H](O)[C@H](O)[C@H](O)[C@@]45C[C@@]35CC[C@]12C`, the results for the IC50 in assay [1] and in assay [2] were 10.3 µM and 34.7 µM, respectively.

In the case of `CC(C)=CCC[C@@H](C)[C@H]1CC[C@@]2(C)[C@@H]3CC[C@H]4C(C)(C)[C@H](O)[C@H](O)[C@H](O)[C@@]45C[C@@]35CC[C@]12C`, the half-inhibitory concentration (IC50) in assay [1] and in assay [2] was greater than 50 µM throughout.

As to `CC(C)=CCC[C@@H](C)[C@H]1CC[C@@]2(C)[C@@H]3CC[C@H]4C(C)(C)[C@@H](O)[C@H](O)[C@H](O)[C@@]45C[C@@]35CC[C@]12C`, the IC50 was determined as 10.1 µM in assay [1] and 37.2 µM in assay [2].

Take `CC(C)=CCC[C@@H](C)[C@H]1CC[C@@]2(C)[C@@H]3CC[C@H]4C(C)(C)[C@@H](O)C[C@H](O)[C@@]45C[C@@]35CC[C@]12C`: the IC50 in assay [1] and in assay [2] was greater than 50 µM throughout.

Regarding `CC(=O)O[C@H]1[C@@H](O)[C@H](O)C(C)(C)[C@@H]2CC[C@@H]3[C@]4(CC[C@]5(C)[C@@H]([C@H](C)CCC=C(C)C)CC[C@@]35C)C[C@]124`, the IC50 in assay [1] was 13.4 µM; in assay [2], greater than 50 µM.

For the molecule `CC(C)=CCC[C@@H](C)[C@H]1CC[C@@]2(C)[C@@H]3CC[C@H]4C(C)(C)[C@@H](OC(=O)CC(C)C)[C@H](O)[C@H](O)[C@@]45C[C@@]35CC[C@]12C`, the IC50 is 28.4 µM in assay [1] and greater than 50 µM in assay [2].

Regarding `CC(=O)O[C@H]1[C@H](O)[C@H](O)[C@]23C[C@]24CC[C@]2(C)[C@@H]([C@H](C)CCC=C(C)C)CC[C@@]2(C)[C@@H]4CC[C@H]3C1(C)C`, the figures for the IC50 in assay [1] and in assay [2] were 15.4 µM and 20.7 µM, respectively.
